Data published in ChEMBL document CHEMBL4138082 (Eur J Med Chem, 2017).
Activity calls are given as the source filed them. The rule behind the calls is not given here.

Columns and labels:
[1] = tested on: HT-29; experiment: Antiproliferative activity against human HT-29 cells after 72 hrs by MTT assay; assay type: functional, cell-based; conditions: HT-29, 72 h
Outline: (§1)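 MTT assay. Cells were seeded and grown 24 h at 37 °C in 5% CO2, then exposed to compound or left untreated for 72 h. MTT (5 mg/mL stock) was added for 4 h and the formazan dissolved in DMSO. OD was read at 570 nm. IC50 is the concentration giving 50% growth inhibition, reported as mean ± SD of three independent experiments. Vehicle reference was 0.1% DMSO.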

[2] = tested on: HepG2; experiment: Downregulation of survivin expression in human HepG2 cells after 24 hrs by protein array assay; assay type: functional, cell-based
Outline: (§2)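 Lysates from HepG-2 cells treated 24 h were incubated overnight at 4 °C on a membrane array of 35 apoptosis-related proteins. A biotinylated detection antibody cocktail was then applied for 1 h at room temperature. Relative expression was read from chemiluminescent spots by densitometry.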

[3] = tested on: HepG2; experiment: Downregulation of HO-1 expression in human HepG2 cells after 24 hrs by protein array assay; assay type: functional, cell-based; outline: as §2
[4] = tested on: HepG2; experiment: Downregulation of HO-2 expression in human HepG2 cells after 24 hrs by protein array assay; assay type: functional, cell-based; outline: as §2
[5] = tested on: HepG2; experiment: Induction of apoptosis in human HepG2 cells assessed as cell population with mitochondrial membrane potential loss at 0.125 uM measured after 48 hrs by JC-1 staining based flow cytometry (reference value: 1.49%); assay type: functional
Outline: (§3)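 HepG-2 cells were exposed 48 h to 0.0625, 0.125 or 0.25 µM or to vehicle, then washed in PBS and stained with JC-1 in the dark. Red aggregate versus green monomer fluorescence was measured by flow cytometry to give the percentages of cells with healthy versus collapsed mitochondrial membrane potential.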

[6] = tested on: HepG2; experiment: Cell cycle arrest in human HepG2 cells assessed as G1 phase accumulation at 0.125 uM after 48 hrs by propidium iodide staining based flow cytometry (reference value: 32.74%); assay type: functional
Outline: (§4)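 HepG-2 cells were plated and grown 24 h at 37 °C, then treated 48 h at 0, 0.0625, 0.125 or 0.25 µM, with 0.1% DMSO as control. Cells were fixed overnight in 70% ethanol at 4 °C, treated with RNase A and stained with propidium iodide. DNA content was measured by flow cytometry to give cell-cycle phase distribution.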

[7] = tested on: HepG2; experiment: Induction of apoptosis in human HepG2 cells assessed as late apoptotic cells at 0.125 uM after 48 hrs in presence of hemoglobin by Annexin V-APC/7-AAD staining based flow cytometry (reference value: 3.36%); assay type: functional
[8] = tested on: HepG2; experiment: Induction of apoptosis in human HepG2 cells assessed as cell population with mitochondrial membrane potential loss at 0.25 uM measured after 48 hrs by JC-1 staining based flow cytometry (reference value: 1.49%); assay type: functional; outline: as §3
[9] = Drug metabolism in human HepG2 cells assessed as NO release by measuring nitrite formation at 100 uM after 1 hr by Griess assay; assay type: ADME, cell-based; conditions: hepg2, 1 h
Outline: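 HepG-2 or L-02 cells were exposed to 100 µM of each compound for 60 min and then harvested. Lysates were mixed with Griess reagent for 10 min at 37 °C and absorbance was read at 550 nm. NO release is expressed as nitrite, reported as mean ± SD of three independent experiments.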

[10] = tested on: HepG2; experiment: Induction of apoptosis in human HepG2 cells assessed as late apoptotic cells at 0.0625 uM after 48 hrs in presence of hemoglobin by Annexin V-APC/7-AAD staining based flow cytometry (reference value: 3.36%); assay type: functional
[11] = tested on: HepG2; experiment: Cell cycle arrest in human HepG2 cells assessed as G2 phase accumulation at 0.25 uM after 48 hrs in presence of hemoglobin by propidium iodide staining based flow cytometry (reference value: 10.67%); assay type: functional
[12] = tested on: HepG2; experiment: Cell cycle arrest in human HepG2 cells assessed as S phase accumulation at 0.0625 uM after 48 hrs by propidium iodide staining based flow cytometry (reference value: 43.88%); assay type: functional; outline: as §4
[13] = tested on: HepG2; experiment: Downregulation of pro-caspase 3 level in human HepG2 cells up to 0.25 uM after 48 hrs by Western blot method; assay type: functional, cell-based
Outline: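 HepG-2 cells were exposed 48 h to 0, 0.0625, 0.125 or 0.25 µM and lysed on ice for 20 min. Equal protein loads were run on 12% SDS-PAGE and transferred to PVDF. Membranes were probed overnight at 4 °C with primary antibodies, then with HRP-conjugated secondaries, and detected by ECL chemiluminescence.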

[14] = tested on: HepG2; experiment: Induction of apoptosis in human HepG2 cells assessed as early apoptotic cells at 0.0625 uM after 48 hrs by […] based flow cytometry (reference value: 3.18%); assay type: functional
[15] = tested on: HepG2; experiment: Cell cycle arrest in human HepG2 cells assessed as G1 phase accumulation at 0.0625 uM after 48 hrs by propidium iodide staining based flow cytometry (reference value: 32.74%); assay type: functional; outline: as §4
[16] = tested on: HepG2; experiment: Cell cycle arrest in human HepG2 cells assessed as S phase accumulation at 0.25 uM after 48 hrs by propidium iodide staining based flow cytometry (reference value: 43.88%); assay type: functional; outline: as §4
[17] = tested on: HepG2; experiment: Cell cycle arrest in human HepG2 cells assessed as G2 phase accumulation at 0.0625 uM after 48 hrs in presence of hemoglobin by propidium iodide staining based flow cytometry (reference value: 10.67%); assay type: functional
[18] = tested on: HepG2; experiment: Induction of apoptosis in human HepG2 cells assessed as cell population with intact mitochondrial membrane potential at 0.0625 uM measured after 48 hrs by JC-1 staining based flow cytometry (reference value: 98.51%); assay type: functional; outline: as §3
[19] = tested on: HepG2; experiment: Cell cycle arrest in human HepG2 cells assessed as G2 phase accumulation at 0.125 uM after 48 hrs in presence of hemoglobin by propidium iodide staining based flow cytometry (reference value: 10.67%); assay type: functional
[20] = tested on: HepG2; experiment: Upregulation of caspase 3 level in human HepG2 cells up to 0.25 uM after 48 hrs by Western blot method; assay type: functional, cell-based
[21] = tested on: HepG2; experiment: Cell cycle arrest in human HepG2 cells assessed as G2 phase accumulation at 0.125 uM after 48 hrs by propidium iodide staining based flow cytometry (reference value: 23.38%); assay type: functional; outline: as §4
[22] = tested on: HepG2; experiment: Induction of apoptosis in human HepG2 cells assessed as early apoptotic cells at 0.25 uM after 48 hrs by […] based flow cytometry (reference value: 3.18%); assay type: functional
[23] = tested on: HepG2; experiment: Cell cycle arrest in human HepG2 cells assessed as G2 phase accumulation at 0.0625 uM after 48 hrs by propidium iodide staining based flow cytometry (reference value: 23.38%); assay type: functional; outline: as §4
[24] = tested on: PC-3; experiment: Antiproliferative activity against human PC3 cells after 72 hrs by MTT assay; assay type: functional, cell-based; conditions: PC-3, 72 h; outline: as §1
[25] = tested on: HepG2; experiment: Induction of apoptosis in human HepG2 cells assessed as cell population with mitochondrial membrane potential loss at 0.0625 uM measured after 48 hrs by JC-1 staining based flow cytometry (reference value: 1.49%); assay type: functional; outline: as §3
[26] = tested on: HepG2; experiment: Antiproliferative activity against human HepG2 cells after 72 hrs by MTT assay; assay type: functional, cell-based; conditions: HepG2, 72 h; outline: as §1
[27] = tested on: HepG2; experiment: Induction of apoptosis in human HepG2 cells assessed as viable cells at 0.0625 uM after 48 hrs by Annexin V-APC/7-AAD staining based flow cytometry (reference value: 91.07%); assay type: functional; conditions: HepG2, 48 h, read-out: Activity
[28] = tested on: HepG2; experiment: Cell cycle arrest in human HepG2 cells assessed as G2 phase accumulation at 0.25 uM after 48 hrs by propidium iodide staining based flow cytometry (reference value: 23.38%); assay type: functional; outline: as §4

- IC50 [1]: 160 nM
- Drug metabolism [9]: 98.5 µM
- IC50 [24]: 25 nM
- IC50 [26]: 180 nM
SMILES: C[C@H]1CCC/C=C/[C@@H]2C[C@H](OC(=O)CCCC(=O)OCCOc3no[n+]([O-])c3S(=O)(=O)c3ccccc3)C[C@H]2[C@H](OC(=O)CCCC(=O)OCCOc2no[n+]([O-])c2S(=O)(=O)c2ccccc2)/C=C/C(=O)O1
- Activity [2]: Active
- Activity [3]: Active
- Activity [4]: Active
- Activity [5]: 35.45%
- Activity [6]: 31.78%
- Activity [7]: 9.87%
- Activity [8]: 60.14%
- Activity [10]: 6.68%
- Activity [11]: 5.3%
- Activity [12]: 48.2%
- Activity [13]: Active
- Activity [14]: 3.1%
- Activity [15]: 32.84%
- Activity [16]: 72.16%
- Activity [17]: 7.2%
- Activity [18]: 83.42%
- Activity [19]: 6.22%
- Activity [20]: Active
- Activity [21]: 17%
- Activity [22]: 15.03%
- Activity [23]: 18.96%
- Activity [25]: 16.58%
- viability at 0.0625 µM [27]: 82.1%
- Activity [28]: 2.67%
